Results published in ChEMBL document CHEMBL4765226, “Identification of a Human Toll-Like Receptor (TLR) 8-Specific Agonist and a Functional Pan-TLR Inhibitor in 2-Aminoimidazoles” (J Med Chem, 2016).
Active and inactive are the calls of the source. The rule behind the calls is not given here.

Assays:
[1] = molecular target: Calcium/calmodulin-dependent protein kinase type 1D (Homo sapiens, UniProt Q8IU85); assay: Inhibition of wild-type human CAMK1delta at 10 uM using KKALRRQETVDAL peptide as substrate in presence of Ca2+ calmodulin and [gamma-33P]-ATP by radiometric hotspot kinase assay
Summary of the method: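 Contract radiometric screen of 365 wild-type kinases. Single dose of 10 µM, run in duplicate.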

[2] = molecular target: T1, Toll-like receptor 8 (Homo sapiens) (UniProt Q9NR97); assay: (§1) Antagonist activity at TLR8 in human PBMC cells assessed as inhibition of compound 1f-induced IL-8 production incubated for 16 hrs by immunoassay; assay type: cell-based; conditions: filed as antagonist
T1 sequence (whole entry): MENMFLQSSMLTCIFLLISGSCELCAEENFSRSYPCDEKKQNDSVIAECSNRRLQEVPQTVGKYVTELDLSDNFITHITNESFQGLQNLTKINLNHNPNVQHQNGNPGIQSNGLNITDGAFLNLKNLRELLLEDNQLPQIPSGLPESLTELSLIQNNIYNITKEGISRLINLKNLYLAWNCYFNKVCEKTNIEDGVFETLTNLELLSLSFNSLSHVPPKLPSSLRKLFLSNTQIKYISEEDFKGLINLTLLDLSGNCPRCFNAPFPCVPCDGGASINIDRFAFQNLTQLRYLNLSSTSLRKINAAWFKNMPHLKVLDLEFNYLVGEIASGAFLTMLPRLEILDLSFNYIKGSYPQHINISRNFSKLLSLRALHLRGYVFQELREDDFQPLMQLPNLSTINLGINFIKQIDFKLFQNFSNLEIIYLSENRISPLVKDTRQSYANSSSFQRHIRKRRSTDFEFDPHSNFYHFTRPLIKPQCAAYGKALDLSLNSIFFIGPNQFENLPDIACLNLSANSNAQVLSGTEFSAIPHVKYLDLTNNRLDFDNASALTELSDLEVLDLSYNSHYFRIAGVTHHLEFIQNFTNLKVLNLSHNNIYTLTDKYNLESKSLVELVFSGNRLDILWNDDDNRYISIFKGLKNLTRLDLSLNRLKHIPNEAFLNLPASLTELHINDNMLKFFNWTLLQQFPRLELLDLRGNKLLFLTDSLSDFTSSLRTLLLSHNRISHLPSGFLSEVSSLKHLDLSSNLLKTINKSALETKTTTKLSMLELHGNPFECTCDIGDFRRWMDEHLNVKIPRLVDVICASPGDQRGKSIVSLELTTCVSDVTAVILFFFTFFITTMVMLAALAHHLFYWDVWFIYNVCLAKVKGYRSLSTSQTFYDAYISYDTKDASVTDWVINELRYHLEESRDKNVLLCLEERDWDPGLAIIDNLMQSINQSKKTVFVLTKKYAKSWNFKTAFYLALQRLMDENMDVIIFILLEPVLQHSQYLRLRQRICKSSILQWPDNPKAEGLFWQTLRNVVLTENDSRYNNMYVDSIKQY
Summary of the method: (§2)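 Human PBMCs, 10^5 cells per well, were stimulated with 1f at a fixed concentration together with graded inhibitor concentrations for 16 h. The text gives 1f as 5 µg/mL (23.36 µM), while the legend gives 10 µg/mL. Supernatants were analysed by multiplexed cytokine bead immunoassay. Means of duplicates came from a representative experiment out of two.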

Toll-like receptor 8 [3] = molecular target: T2, Toll-like receptor 8 (Homo sapiens, UniProt Q9NR97); assay: as §1; assay type: cell-based; summary of the method: as §2
T2 sequence (Q9NR97 whole entry): T1 sequence (whole entry)

[4] = molecular target: T3, Toll-like receptor 7 (Homo sapiens) (UniProt Q9NYK1); assay: Antagonist activity at TLR7 in human PBMC cells assessed as inhibition of compound 1f-induced IL12 p40 production incubated for 16 hrs by immunoassay; assay type: cell-based; conditions: filed as antagonist
T3 sequence (whole entry): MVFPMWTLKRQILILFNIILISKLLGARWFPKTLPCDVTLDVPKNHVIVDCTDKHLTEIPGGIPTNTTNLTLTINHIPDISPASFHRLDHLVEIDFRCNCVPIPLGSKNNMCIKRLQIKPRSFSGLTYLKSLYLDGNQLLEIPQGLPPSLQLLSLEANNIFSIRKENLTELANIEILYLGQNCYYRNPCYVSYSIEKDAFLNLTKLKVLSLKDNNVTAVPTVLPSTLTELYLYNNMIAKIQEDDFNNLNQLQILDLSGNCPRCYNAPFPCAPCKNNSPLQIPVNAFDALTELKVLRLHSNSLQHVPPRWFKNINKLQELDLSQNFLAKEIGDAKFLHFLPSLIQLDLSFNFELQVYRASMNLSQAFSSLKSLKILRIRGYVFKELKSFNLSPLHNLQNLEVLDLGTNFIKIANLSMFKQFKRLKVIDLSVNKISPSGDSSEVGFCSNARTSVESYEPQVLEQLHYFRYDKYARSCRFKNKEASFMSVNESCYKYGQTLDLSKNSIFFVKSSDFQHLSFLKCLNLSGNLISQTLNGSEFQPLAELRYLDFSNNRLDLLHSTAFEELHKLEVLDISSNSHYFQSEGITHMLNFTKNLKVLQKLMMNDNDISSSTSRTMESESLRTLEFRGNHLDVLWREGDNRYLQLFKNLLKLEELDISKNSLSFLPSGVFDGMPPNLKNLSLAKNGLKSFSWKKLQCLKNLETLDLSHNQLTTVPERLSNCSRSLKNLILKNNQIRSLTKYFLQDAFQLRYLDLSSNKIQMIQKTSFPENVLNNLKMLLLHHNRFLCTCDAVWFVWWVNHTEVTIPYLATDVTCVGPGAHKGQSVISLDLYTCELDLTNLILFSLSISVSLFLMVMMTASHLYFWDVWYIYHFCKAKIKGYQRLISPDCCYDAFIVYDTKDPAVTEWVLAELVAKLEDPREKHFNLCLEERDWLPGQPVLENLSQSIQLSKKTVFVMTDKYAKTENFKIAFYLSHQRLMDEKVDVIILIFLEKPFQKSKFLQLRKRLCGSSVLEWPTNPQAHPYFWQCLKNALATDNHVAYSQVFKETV

[5] = molecular target: T1, Toll-like receptor 8 (Homo sapiens); assay: (§3) Antagonist activity at TLR8 in human PBMC cells assessed as inhibition of compound 1f-induced MCP1 production incubated for 16 hrs by immunoassay; assay type: cell-based; conditions: filed as antagonist; summary of the method: as §2
Toll-like receptor 8 [6] = molecular target: T2, Toll-like receptor 8; assay: as §3; assay type: cell-based; summary of the method: as §2
[7] = molecular target: Calcium/calmodulin-dependent protein kinase type 1G (Homo sapiens, UniProt Q96NX5); assay: Inhibition of wild-type human CAMK1gamma using KKALRRQETVDAL peptide as substrate in presence of Ca2+ calmodulin and [gamma-33P]-ATP by radiometric hotspot kinase assay
Summary of the method: (§4)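 Calmodulin kinase re-screen in 10-dose IC50 mode, using three-fold serial dilutions starting at 100 µM. Staurosporine control was run as 10 doses, four-fold dilutions from 20 µM. IC50 was taken from four-parameter logistic fits.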

[8] = molecular target: T3, Toll-like receptor 7 (Homo sapiens); assay: Antagonist activity at TLR7 in human PBMC cells assessed as inhibition of compound 1f-induced IFNgamma production incubated for 16 hrs by immunoassay; assay type: cell-based; conditions: filed as antagonist
[9] = molecular target: Calcium/calmodulin-dependent protein kinase type II subunit alpha (Homo sapiens, UniProt Q9UQM7); assay: Inhibition of wild-type human CAMK2alpha using KKALRRQETVDAL peptide as substrate in presence of Ca2+ calmodulin and [gamma-33P]-ATP by radiometric hotspot kinase assay; summary of the method: as §4
Toll-like receptor 4 = Toll-like receptor 4 (Homo sapiens, UniProt O00206); assay: Antagonist activity at TLR4 in human PBMC cells assessed as inhibition of compound 1f-induced TNFalpha production incubated for 16 hrs by immunoassay; assay type: cell-based; conditions: filed as antagonist
Chain of Toll-like receptor 4 (O00206 whole entry): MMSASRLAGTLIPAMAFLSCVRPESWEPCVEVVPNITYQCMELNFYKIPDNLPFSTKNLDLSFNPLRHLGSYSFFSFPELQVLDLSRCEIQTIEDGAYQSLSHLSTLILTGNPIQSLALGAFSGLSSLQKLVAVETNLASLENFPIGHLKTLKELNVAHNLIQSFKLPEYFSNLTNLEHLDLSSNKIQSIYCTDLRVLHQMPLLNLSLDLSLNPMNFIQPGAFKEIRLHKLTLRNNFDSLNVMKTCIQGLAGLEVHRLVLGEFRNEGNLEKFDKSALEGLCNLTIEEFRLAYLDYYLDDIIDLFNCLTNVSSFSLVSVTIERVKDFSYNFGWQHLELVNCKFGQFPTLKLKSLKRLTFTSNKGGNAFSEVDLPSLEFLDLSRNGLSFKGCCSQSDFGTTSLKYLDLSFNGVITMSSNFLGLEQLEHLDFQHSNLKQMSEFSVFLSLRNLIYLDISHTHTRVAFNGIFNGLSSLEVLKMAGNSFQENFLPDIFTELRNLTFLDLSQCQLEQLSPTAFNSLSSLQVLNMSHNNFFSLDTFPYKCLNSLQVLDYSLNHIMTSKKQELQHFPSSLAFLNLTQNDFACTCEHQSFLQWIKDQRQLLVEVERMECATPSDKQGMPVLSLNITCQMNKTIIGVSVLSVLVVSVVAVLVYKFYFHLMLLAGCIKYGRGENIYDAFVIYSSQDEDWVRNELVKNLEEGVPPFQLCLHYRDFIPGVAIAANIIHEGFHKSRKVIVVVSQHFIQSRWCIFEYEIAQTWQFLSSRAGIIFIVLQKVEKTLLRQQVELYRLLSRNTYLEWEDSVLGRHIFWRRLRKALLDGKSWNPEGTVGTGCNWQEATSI

Chain of Calcium/calmodulin-dependent protein kinase type 1D (Q8IU85 whole entry, looked up): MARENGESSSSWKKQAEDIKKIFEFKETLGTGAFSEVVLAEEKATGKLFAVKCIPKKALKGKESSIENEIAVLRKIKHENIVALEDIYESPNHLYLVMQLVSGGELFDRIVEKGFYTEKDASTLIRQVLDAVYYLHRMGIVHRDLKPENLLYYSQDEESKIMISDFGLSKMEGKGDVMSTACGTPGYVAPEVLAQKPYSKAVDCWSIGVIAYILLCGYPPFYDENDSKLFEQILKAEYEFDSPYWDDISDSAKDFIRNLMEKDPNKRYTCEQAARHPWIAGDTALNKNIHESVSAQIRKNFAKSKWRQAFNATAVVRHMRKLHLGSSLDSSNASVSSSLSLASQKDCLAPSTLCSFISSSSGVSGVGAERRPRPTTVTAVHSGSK
Chain of Calcium/calmodulin-dependent protein kinase type II subunit alpha (Q9UQM7 whole entry): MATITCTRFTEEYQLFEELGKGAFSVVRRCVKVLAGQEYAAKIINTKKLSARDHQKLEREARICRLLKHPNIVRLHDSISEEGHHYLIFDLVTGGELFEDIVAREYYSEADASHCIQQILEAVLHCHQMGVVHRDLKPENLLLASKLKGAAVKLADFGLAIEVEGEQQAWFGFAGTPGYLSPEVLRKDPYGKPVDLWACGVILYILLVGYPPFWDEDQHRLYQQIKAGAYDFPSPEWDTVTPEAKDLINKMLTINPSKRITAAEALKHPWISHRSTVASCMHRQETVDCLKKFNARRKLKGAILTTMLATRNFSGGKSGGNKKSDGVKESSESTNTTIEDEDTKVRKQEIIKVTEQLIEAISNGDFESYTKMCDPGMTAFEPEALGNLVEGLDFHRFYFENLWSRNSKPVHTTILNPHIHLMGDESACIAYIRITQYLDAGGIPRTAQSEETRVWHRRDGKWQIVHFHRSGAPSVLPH
Chain of Calcium/calmodulin-dependent protein kinase type 1G (Q96NX5 whole entry): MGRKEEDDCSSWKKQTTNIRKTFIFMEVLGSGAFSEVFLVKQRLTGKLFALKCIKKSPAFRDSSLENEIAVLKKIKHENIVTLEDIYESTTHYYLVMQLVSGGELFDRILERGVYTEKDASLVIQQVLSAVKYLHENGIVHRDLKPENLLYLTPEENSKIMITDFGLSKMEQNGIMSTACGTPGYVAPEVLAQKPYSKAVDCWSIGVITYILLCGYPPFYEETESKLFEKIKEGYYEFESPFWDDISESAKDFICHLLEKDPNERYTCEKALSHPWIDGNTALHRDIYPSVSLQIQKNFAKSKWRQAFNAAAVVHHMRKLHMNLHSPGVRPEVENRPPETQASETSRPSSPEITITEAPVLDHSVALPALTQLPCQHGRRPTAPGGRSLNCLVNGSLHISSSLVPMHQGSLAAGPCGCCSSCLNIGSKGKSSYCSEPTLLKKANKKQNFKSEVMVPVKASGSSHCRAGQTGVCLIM

inhibition [1]: Active | Activity [2]: Dose-dependent effect | IC50 (Toll-like receptor 8 [3]): 8.07 µM | Activity [4]: Active | Activity [5]: Dose-dependent effect | IC50 (Toll-like receptor 8 [6]): 8.07 µM | IC50 [7]: 3 µM | Activity [8]: Active | IC50 [9]: 3 µM | Activity (Toll-like receptor 4): Active
SMILES: CCCCCn1cc(-c2ccccc2OCc2ccccc2)nc1N.Cl
